Each block holds one compound with its values, some of them ahead of it.
Columns and labels:
[1] = tested on: 8-Br-cAMP-induced renal cyst growth in E13.5 embryonic kidneys; conditions: read-out: IC50 for inhibition of cyst growth; embryonic kidney culture; cited from earlier work
[2] = In vitro metabolic stability in hepatic microsomes; assay type: in vitro ADME, rat; conditions: for metabolic stability in hepatic microsomes: presence of NADPH
Summary of the method: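 Test compound (5 μM) incubated at 37 °C for specified times with rat liver microsomes (1 mg protein/ml) in 100 mM potassium phosphate buffer with NADPH 0 or 1 mM. Chilled, extracted with ice-cold ethyl acetate, dried under nitrogen, redissolved in acetonitrile:water 3:1 with 0.1% formic acid. Analysed by reverse-phase C18 LC (5–95% acetonitrile gradient, 16 min) and electrospray MS, scanning 150–1500 Da.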

human wildtype CFTR = human wildtype CFTR (Homo sapiens, UniProt P13569); experiment: Fluorescence plate-reader assay of CFTR-mediated iodide influx; assay type: cell-based
Summary of the method: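 FRT cells co-expressing human wild-type CFTR and YFP-H148Q were plated at 20,000 cells/well in Coon's modified F12 with 10% FBS and assayed 48 h later. After PBS washes, test compound was added for 45 min, then forskolin/IBMX/apigenin cocktail for 15 min. Fluorescence was read 2 s baseline, then 10 s after adding PBS with iodide replacing 137 mM chloride. Initial iodide influx rate by non-linear regression; n=4, S.E.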

[3] = tested on: 8-Br-cAMP-induced renal cyst growth in E13.5 embryonic kidneys; experiment: Embryonic kidney organ culture model of PKD; design: species or system mouse
Summary of the method: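 Mouse E13.5 metanephroi on porous culture inserts in DMEM/Ham's F-12 with L-glutamine, HEPES, insulin, transferrin, selenium, prostaglandin E, T3 and antibiotics. Kept at 37 °C in humidified CO2 for up to 8 days. Medium with 100 μM 8-Br-cAMP, with or without test compound (0, 0.1 or 1 μM), replaced every 12 h. Kidneys photographed by transmitted light at 520 nm; percentage cyst area = total cyst area / total kidney area.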

CFTR = CFTR (Homo sapiens, UniProt P13569); experiment: Short-circuit current analysis of CFTR inhibition in CFTR-expressing FRT cells; assay type: cell-based
Summary of the method: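 Ussing chamber short-circuit current on CFTR-expressing FRT cell inserts under voltage clamp. Apical buffer 75 mM NaCl + 75 mM Na gluconate, basolateral 150 mM NaCl, pH 7.3, giving a transepithelial chloride gradient. Basolateral membrane permeabilized with 250 μg/mL amphotericin B. CFTR activated with forskolin (20 μM), then serial additions of increasing test compound concentrations, with current recorded continuously.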

Sequence of human wildtype CFTR (P13569 whole entry): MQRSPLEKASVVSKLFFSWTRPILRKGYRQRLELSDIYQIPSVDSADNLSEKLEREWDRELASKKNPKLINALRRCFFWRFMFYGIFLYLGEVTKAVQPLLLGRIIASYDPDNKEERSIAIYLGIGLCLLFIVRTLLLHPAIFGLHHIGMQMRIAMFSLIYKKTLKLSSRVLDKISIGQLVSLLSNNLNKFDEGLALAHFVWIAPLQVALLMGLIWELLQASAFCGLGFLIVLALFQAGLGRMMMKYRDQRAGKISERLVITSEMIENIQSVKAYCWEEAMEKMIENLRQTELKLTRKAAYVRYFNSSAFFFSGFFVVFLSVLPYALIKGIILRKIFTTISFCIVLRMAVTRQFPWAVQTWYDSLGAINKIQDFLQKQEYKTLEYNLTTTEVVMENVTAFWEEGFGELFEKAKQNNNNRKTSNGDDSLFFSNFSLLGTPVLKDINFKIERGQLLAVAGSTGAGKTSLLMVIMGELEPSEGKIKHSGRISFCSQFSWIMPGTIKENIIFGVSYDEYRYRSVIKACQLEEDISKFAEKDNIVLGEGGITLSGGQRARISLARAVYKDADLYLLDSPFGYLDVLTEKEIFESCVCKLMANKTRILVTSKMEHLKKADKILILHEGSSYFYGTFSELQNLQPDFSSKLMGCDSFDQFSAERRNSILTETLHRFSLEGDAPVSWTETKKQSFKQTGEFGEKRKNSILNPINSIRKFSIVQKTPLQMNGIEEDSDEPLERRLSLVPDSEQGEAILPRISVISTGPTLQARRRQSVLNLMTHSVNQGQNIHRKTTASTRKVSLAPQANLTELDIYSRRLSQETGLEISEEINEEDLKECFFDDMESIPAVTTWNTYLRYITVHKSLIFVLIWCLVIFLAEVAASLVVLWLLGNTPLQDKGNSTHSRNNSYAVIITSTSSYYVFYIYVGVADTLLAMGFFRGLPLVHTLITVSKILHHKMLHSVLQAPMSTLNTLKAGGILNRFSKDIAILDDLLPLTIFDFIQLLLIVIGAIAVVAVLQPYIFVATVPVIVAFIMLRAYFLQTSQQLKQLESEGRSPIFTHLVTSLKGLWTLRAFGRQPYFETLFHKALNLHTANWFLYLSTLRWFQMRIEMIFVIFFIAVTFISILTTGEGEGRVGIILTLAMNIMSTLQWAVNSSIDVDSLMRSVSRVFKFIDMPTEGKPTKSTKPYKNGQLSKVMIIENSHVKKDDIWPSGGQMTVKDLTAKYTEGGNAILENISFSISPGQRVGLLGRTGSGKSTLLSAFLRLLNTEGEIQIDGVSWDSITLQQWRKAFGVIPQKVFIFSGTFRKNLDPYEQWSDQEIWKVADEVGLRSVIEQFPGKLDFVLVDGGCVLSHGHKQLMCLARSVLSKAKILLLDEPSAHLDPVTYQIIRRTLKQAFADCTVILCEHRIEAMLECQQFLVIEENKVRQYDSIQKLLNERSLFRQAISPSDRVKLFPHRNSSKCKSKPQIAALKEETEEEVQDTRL
Sequence of CFTR (P13569 whole entry): as above

Compound: Cc1ccc(C2Nc3ccccc3-n3c(-c4ccccc4)c4c(=O)n(C)c(=O)n(C)c4c32)o1 (stereo not drawn) [Compound 8, 7,9-Dimethyl-11-phenyl-6-(5-methylfuran-2-yl)-5,6-dihydro-pyrimido-[4',5'-3,4]pyrrolo[1,2-a]quinoxaline-8,10-(7H,9H)-dione]
- IC50 [1]: > 500 nM
- loss in hepatic microsomes in the absence of NADPH ([2]; absence of NADPH (data not shown)): No loss
- metabolic stability in hepatic microsomes [2]: poor metabolic stability

Compound: Cc1ccc(C2c3c4c(c(-c5ccccc5)n3-c3ccccc3N2C)c(=O)n(C)c(=O)n4C)o1 (stereo not drawn) [Compound 13]
- CFTR inhibition activity (human wildtype CFTR): weakly active

Compound: Cn1c(=O)c2c(-c3ccccc3)n3c(c2n(C)c1=O)C(c1ccc(Br)o1)Nc1ccccc1-3 (stereo not drawn) [Compound 18]
- metabolic stability in hepatic microsomes [2]: substantially more stable than 8

Compound: Cn1c(=O)c2c(-c3ccccc3)n3c(c2n(C)c1=O)C(c1ccc(Br)o1)Oc1ccccc1-3 (stereo not drawn) [Compound 31]
- metabolic stability in hepatic microsomes [2]: better stability than 8

Compound: Cn1c(=O)c2c(-c3ccccc3)n3c(c2n(C)c1=O)C(c1ccc(Br)o1)Oc1ccc([N+](=O)[O-])cc1-3 (stereo not drawn) [Compound 36]
- metabolic stability in hepatic microsomes [2]: excellent metabolic stability

Further lines, with some results ahead:

- CFTR inhibition activity (human wildtype CFTR): strongly inhibited CFTR
Compound: CCOC(=O)c1ccc2c(c1)-n1c(-c3ccccc3)c3c(=O)n(C)c(=O)n(C)c3c1C(c1ccc(Br)o1)O2 (stereo not drawn) [Compound 40, Ethyl 6-(5-Bromofuran-2-yl)-7,9-dimethyl-8,10-dioxo-11-phenyl-7,8,9,10-tetrahydro-6H-benzo[b]pyrimido [4',5':3,4]pyrrolo[1,2-d][1,4]oxazine-2-carboxylate]

- extent of CFTR inhibition (CFTR): fully inhibited CFTR
- improvement of metabolic stability compared to 8 ([2]; hepatic microsomes): > 10 fold
- metabolic stability in hepatic microsomes [2]: excellent stability
Compound: Cn1c(=O)c2c(-c3ccccc3)n3c(c2n(C)c1=O)C(c1ccc(Br)o1)Oc1ccc(C(=O)O)cc1-3 (stereo not drawn) [Compound 42, 6-(5-Bromofuran-2-yl)-7,9-dimethyl-8,10-dioxo-11-phenyl-7,8,9,10-tetrahydro-6H-benzo[b]pyrimido [4',5':3,4]pyrrolo [1,2-d][1,4]oxazine-2-carboxylic acid]
- improvement of potency for inhibition of renal cystogenesis ex vivo over 8 [3]: > 5 fold
